Laboratory results reported in ChEMBL document CHEMBL3813661, “Humudifucol and Bioactive Prenylated Polyphenols from Hops (Humulus lupulus cv. "Cascade")” (J Nat Prod, 2016).

Legend:
[1] = molecular target: T1, Polyunsaturated fatty acid 5-lipoxygenase (Homo sapiens, UniProt P09917); test: Inhibition of recombinant human 5-LO expressed in Escherichia coli MV1190 cells preincubated for 10 mins followed by addition of arachidonic acid as substrate measured after 10 mins by RP-HPLC method
T1 sequence (P09917 whole entry): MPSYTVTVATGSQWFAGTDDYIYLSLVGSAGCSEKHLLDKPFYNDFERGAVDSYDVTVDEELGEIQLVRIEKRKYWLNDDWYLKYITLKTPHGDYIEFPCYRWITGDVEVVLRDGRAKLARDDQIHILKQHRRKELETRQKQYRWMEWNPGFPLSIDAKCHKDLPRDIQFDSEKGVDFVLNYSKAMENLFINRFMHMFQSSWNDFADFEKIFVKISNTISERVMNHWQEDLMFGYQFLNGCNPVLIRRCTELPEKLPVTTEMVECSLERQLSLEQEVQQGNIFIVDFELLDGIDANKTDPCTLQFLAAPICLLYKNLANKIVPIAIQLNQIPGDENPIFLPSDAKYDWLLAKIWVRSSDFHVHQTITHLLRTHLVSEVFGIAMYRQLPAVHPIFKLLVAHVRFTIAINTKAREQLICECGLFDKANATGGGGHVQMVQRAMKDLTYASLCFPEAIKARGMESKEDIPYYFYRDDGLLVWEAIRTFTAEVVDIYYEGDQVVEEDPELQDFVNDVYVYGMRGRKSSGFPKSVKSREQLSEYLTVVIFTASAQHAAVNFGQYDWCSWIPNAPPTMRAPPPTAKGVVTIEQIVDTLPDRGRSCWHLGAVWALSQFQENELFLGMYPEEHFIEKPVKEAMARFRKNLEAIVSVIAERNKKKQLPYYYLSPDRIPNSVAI
Summary of the method: (§1)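 Recombinant human 5-LO expressed at 27 °C in E. coli MV1190 and partially purified from the 40000g supernatant on ATP-agarose. Enzyme taken up in PBS with 1 mM EDTA plus 1 mM ATP and preincubated with compound on ice 10 min. After 30 s at 37 °C, 2 mM CaCl2 and 20 μM AA added for 10 min. Stopped with methanol, products measured by RP-HPLC. Mean ± SEM, 3–4 experiments.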

[2] = molecular target: T2, Polyunsaturated fatty acid 5-lipoxygenase (Homo sapiens) (UniProt P09917); test: Inhibition of recombinant human 5-LO expressed in Escherichia coli MV1190 cells assessed as residual activity preincubated for 10 mins followed by addition of arachidonic acid as substrate measured after 10 mins by RP-HPLC method relative to control; summary of the method: as §1
T2 sequence (whole entry): T1 sequence (P09917 whole entry)

[3] = molecular target: T1, Polyunsaturated fatty acid 5-lipoxygenase; test: Inhibition of 5-LO in human polymorphonuclear leukocytes preincubated for 10 mins followed by addition of arachidonic acid as substrate measured after 10 mins by HPLC method; assay type: cell-based
[4] = molecular target: T3, Prostaglandin E synthase (Homo sapiens) (UniProt O14684); test: Inhibition of mPGES-1 in microsomes of IL1-beta induced human A549 cells assessed as PGE2 formation by measuring enzyme residual activity at 10 uM preincubated for 15 mins followed by addition of PGH2 as substrate measured after 1 min by RP-HPLC method relative to control
T3 sequence (whole entry): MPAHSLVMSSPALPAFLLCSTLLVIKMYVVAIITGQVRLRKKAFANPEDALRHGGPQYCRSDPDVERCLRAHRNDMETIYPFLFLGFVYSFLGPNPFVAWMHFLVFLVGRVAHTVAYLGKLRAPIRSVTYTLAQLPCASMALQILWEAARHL
Summary of the method: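 Microsomes from A549 cells stimulated with IL-1β (1 ng/mL) for 48 h, diluted in 0.1 M potassium phosphate pH 7.4 with 2.5 mM glutathione. Compound or vehicle added for 15 min at 4 °C, then 20 μM PGH2 for 1 min at 4 °C. Stopped with FeCl2/citric acid containing 11β-PGE2. PGE2 measured by solid-phase extraction and RP-HPLC. Residual activity as % of control, mean ± SEM, 3–4 experiments.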

[5] = molecular target: T2, Polyunsaturated fatty acid 5-lipoxygenase (Homo sapiens); test: Inhibition of 5-LO in human polymorphonuclear leukocytes assessed as residual activity at 10 uM preincubated for 10 mins followed by addition of arachidonic acid as substrate measured after 10 mins by HPLC method relative to control; assay type: cell-based

| Compound | IC50 ([1]; read-out: IC50) [µM] | Activity [2] [%] | IC50 [3] | Activity [4] [%] | IC50 ([3]; read-out: IC50) [µM] | Activity [5] [%] | IC50 [1] |
| --- | --- | --- | --- | --- | --- | --- | --- |
| CC(C)=CCC1=C2O[C@@H](C(C)(C)O)C[C@@]2(O)C(=O)C(C(=O)CC(C)C)=C1O | > 10 | 90.8 | Not Active | 52.7 | – | – | – |
| CC(C)=CCC1(O)C(=O)C(CC=C(C)C)(CC=C(C)C)C(=O)C(C(=O)C(C)C)=C1O (stereo not drawn) | 5.9 | – | – | 32.8 | > 10 | 57.5 | – |
| CC(C)=CCC1=C(O)[C@](O)(CC=C(C)C)C(=O)C(C(=O)CC(C)C)=C1O | 9.3 | – | – | 49.7 | > 10 | 63.1 | – |

More lines, now with the values ahead:

| IC50 ([1]; read-out: IC50) [µM] | Activity [2] [%] | IC50 [3] | Activity [4] [%] | IC50 ([3]; read-out: IC50) [µM] | Activity [5] [%] | IC50 [1] | Compound |
| --- | --- | --- | --- | --- | --- | --- | --- |
| > 10 | 58 | – | 35.3 | > 10 | 56.8 | – | COc1cc2c(c(O)c1C(=O)/C=C/c1ccc(O)cc1)C=CC(C)(C)O2 [XANTHOHUMOL C] |
| – | – | Not Active | 40.2 | – | – | Not Active | CC(C)=CCc1c(O)cc(O)c(-c2c(O)cc(O)c(CC=C(C)C)c2O)c1O |
| > 10 | 66.7 | – | 56.5 | > 10 | 87.5 | – | CC(C)=CCc1c(O)cc(O)c2c1O[C@H](c1ccc(O)cc1)CC2=O |
| 2.1 | – | – | 32.3 | 2.9 | – | – | COc1cc(O)c(CC=C(C)C)c(O)c1C(=O)/C=C/c1ccc(O)cc1 [XANTHOHUMOL] |
